In ChEMBL document CHEMBL3352202 (J Med Chem, 2014) one finds IC50, t1/2 and inhibition data, which are given here for 15 compounds.

For data set [1], the system named is LNCaP. The data set is described as follows: Antiproliferative activity against human LNCAP cells after 96 hrs by SRB assay. Format: functional, cell-based. Put shortly: (§1)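 Prostate cancer lines were exposed to compound for 96 h, with cell growth read by sulforhodamine B staining. Results are IC50 ± SEM.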
Data set [2] in a line: Antiproliferative activity against human PPC1 cells after 96 hrs by SRB assay. Particulars: PPC-1, 96 h. Type of data set: functional, cell-based. The method, boiled down:
as §1
In general terms: The SRB assay estimates cell density from bound dye.

A short description of data set [3]: Antiproliferative activity against mouse B16-F1 cells after 96 hrs by SRB assay. Format: functional, cell-based. To be noted: B16-F1, 96 h.
The test system of data set [4] is DU-145. The data set is described as follows: Antiproliferative activity against human DU145 cells after 96 hrs by SRB assay. To be noted: DU-145, 96 h. Format: functional, cell-based. The method, boiled down: as §1
Data set [5] can be described thus: Antiproliferative activity against human PC3 cells after 96 hrs by SRB assay. Type of data set: functional, cell-based. Particulars: PC-3, 96 h. The method, boiled down:
as §1

The subject of data set [6] is A-375. In words: Antiproliferative activity against human A375 cells after 96 hrs by SRB assay. Format: functional, cell-based. Particulars: A-375, 96 h.
Data set [7] concerns Liver. In words: Half life in mouse liver microsomes at 0.5 uM by LC-MS/MS analysis.
In data set [8] the test system is Liver microsome. In words: Half life in human liver microsomes at 0.5 uM by LC-MS/MS analysis. For orientation: Liver microsomes are vesicles of endoplasmic reticulum, rich in cytochrome P450 enzymes.
For data set [9], the system named is Liver microsome. In words: Half life in rat liver microsomes at 0.5 uM by LC-MS/MS analysis.
The target of data set [10] is T1, Tubulin (Bos taurus) (UniProt Q6B856+Q862L2+Q862F3). The data set is described as follows: Inhibition of bovine brain tubulin polymerization at 5 uM for 20 mins by spectrophotometry. The method, boiled down:
(§2)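 Bovine brain tubulin (0.4 mg, >97% pure) in general tubulin buffer pH 6.9 (80 mM PIPES, 2.0 mM MgCl2, 0.5 mM EGTA, 1 mM GTP) with compound at 5 or 10 μM, 37 °C. A340 was read each minute for 20 min, and percent inhibition was taken relative to vehicle.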

Data set [11] concerns the target T1, Tubulin (Bos taurus). The data set is described as follows: Inhibition of bovine brain tubulin polymerization at 10 uM for 20 mins by spectrophotometry. Put shortly:
as §2

For the compound `COc1cc(C(=O)c2csc(-c3ccccc3)n2)cc(OC)c1OCc1ccccc1`, the IC50 was over 10000 nM in [1]; over 10000 nM in data set [2]; 10600 nM in data set [3]; over 10000 nM in [4]; over 10000 nM in data set [5]; over 10000 nM in data set [6].

Turning to `COc1cc(C(=O)c2csc(-c3ccccc3)n2)cc(OC)c1OCCN`, the concentration for half-maximal inhibition (IC50) was determined as 117 nM in [1]; 184 nM in [2]; 142 nM in [3]; 464 nM in data set [4]; 158 nM in [5]; 527 nM in data set [6].

Regarding `COc1cc(-c2cccc3[nH]c(-c4ccccc4)nc23)cc(OC)c1OC`, the IC50 in data set [1] came out at 2100 nM; in data set [2] it was 2100 nM; in data set [4], 7800 nM; in [5], 2400 nM.

Consider `COCOc1c(OC)cc(C(=O)c2csc(-c3ccccc3)n2)cc1OC`, for which the half-maximal inhibitory concentration (IC50) came out at 31 nM in data set [1]; 22 nM in [2]; 19 nM in data set [3]; 112 nM in data set [4]; 17 nM in [5]; 20 nM in [6]. Besides, the t1/2 in data set [7] was found to be 4 min; in [8] it was 7.8 min; in data set [9], 9.7 min.

Consider `COc1cc(-c2cccc3[nH]c(-c4n[nH]c5ccccc45)nc23)cc(OC)c1OC`, for which the IC50 in data set [1] came out at 1600 nM; in [2] it was 1000 nM; in data set [4], 4000 nM; in [5], 800 nM; in data set [6], 1100 nM.

Take `COc1cc(C(=O)c2csc(-c3ccccc3)n2)cc(OC)c1OC(=O)C(F)(F)F`: the concentration for half-maximal inhibition (IC50) is over 10000 nM in data set [1]; over 10000 nM in data set [2]; 8900 nM in data set [3]; over 10000 nM in data set [4]; over 10000 nM in data set [5]; 22200 nM in [6].

In the case of `COc1cc(-c2cccc3[nH]c(-c4c[nH]c5ccccc45)nc23)cc(OC)c1OC`, the 50% inhibitory concentration (IC50) in data set [1] came to 800 nM; in data set [2], 1300 nM; in [4] it was 4200 nM; in [5] it was 900 nM; in [6] it was 600 nM.

Turning to `COc1cc(C(=O)c2csc(Nc3ccccc3)n2)cc(OC)c1OC`, the half-inhibitory concentration (IC50) was 28 nM in data set [1]; 43 nM in [2]; 65 nM in data set [3]; 71 nM in [4]; 21 nM in data set [5]; 28 nM in data set [6].

With `COc1cc(C(=O)c2csc(-c3ccccc3)n2)cc(OC)c1OC(=O)CCl`, the IC50 is over 10000 nM in data set [1]; over 10000 nM in data set [2]; 3200 nM in [3]; over 10000 nM in data set [4]; over 10000 nM in [5]; 10800 nM in data set [6].

In the case of `COc1cc(-c2cccc3[nH]c(-c4ccc5[nH]ccc5c4)nc23)cc(OC)c1OC`, the 50% inhibitory concentration (IC50) in data set [1] amounted to 28 nM; in [2] it was 20 nM; in data set [4] it was 57 nM; in [5] it was 22 nM; in data set [6] it was 25 nM. Moreover, the inhibition was 30% in data set [10] and 60% in data set [11].

On to `COc1cc(C(=O)c2csc(Nc3ccc4[nH]ccc4c3)n2)cc(OC)c1OC`, for which the concentration for half-maximal inhibition (IC50) in [1] was determined as 13 nM; in data set [2], 15 nM; in [3] it was 84 nM; in data set [4], 24 nM; in [5], 12 nM; in data set [6], 25 nM.

As for `COc1cc(-c2nccc3[nH]c(-c4ccc5[nH]ccc5c4)nc23)cc(OC)c1OC`, the IC50 in [1] was 5 nM; in [2], 42 nM; in data set [5], 6 nM; in data set [6], 5 nM. Further, the values for the t1/2 in [7], in data set [8] and in data set [9] were 19.7 min, 45.3 min and 30.4 min, respectively. Moreover, the values for the inhibition in data set [10] and in [11] were 33% and 81%, respectively.

Turning to `COc1cc(C(=O)c2csc(-c3ccccc3)n2)cc(OC)c1OCCN1C(=O)c2ccccc2C1=O`, the IC50 in [1] is 1400 nM; in [2], 600 nM; in [3], 1300 nM; in data set [4], 600 nM; in [5], over 10000 nM; in data set [6] it was 3100 nM.

With `COc1cc(C(=O)c2csc(-c3ccccc3)n2)cc(OC)c1OC`, the 50% inhibitory concentration (IC50) worked out at 43 nM in data set [2], 55 nM in [3] and 21 nM in [5].

On to `COc1cc(C(=O)c2c[nH]c(Nc3ccccc3)n2)cc(OC)c1OC`, for which the IC50 in data set [1], in data set [2], in data set [3], in data set [4], in data set [5] and in data set [6] was over 30000 nM in each case.

The term IC50 denotes the midpoint of a concentration-inhibition curve. By inhibition is commonly meant the percentage by which the read-out fell short of the control.
